The results in this text go back to ChEMBL document CHEMBL3352088, “Novel derivatives of usnic acid effectively inhibiting reproduction of influenza A virus” (Bioorg Med Chem, 2014).

Data set [1] can be described thus: Cytotoxicity against MDCK cells assessed reduction in cell viability after 48 hrs by MTT assay. The data set is classed as cell-based, Canis lupus familiaris. To be noted: dog, read-out: CTD50. The gist of the method: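 MDCK monolayers were grown in MEM with 5% fetal calf serum and washed with serum-free MEM. Compounds (5 mg/ml DMSO stock) were applied as twofold dilutions, 1000–4 microgram/ml in MEM, for 48 h at 37°C. After PBS washes, MTT (0,5 mg/ml) was added for 60 min at 37°C, 5% CO2. Formazan was dissolved in DMSO and read at 535 nm. CTD50 is the concentration cutting viability 50%.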

Data set [2] in a line: Selectivity index, ratio of CTD50 for MDCK cells to ED50 for Influenza A virus (A/California/07/09(H1N1)) pdm09. Format: toxicity, cell-based. Conditions: dog, read-out: Selectivity Index.

As to `CC(=O)c1c(O)c(C)c(O)c2c1OC1=Cc3c(c(C)nn3-c3ccccc3)C(=O)[C@@]12C`, the CC50 at 48 h in data set [1] was found to be 832 µM. Further, the selectivity ratio in data set [2] was 12.
For `CC(=O)c1c(O)c(C)c(O)c2c1OC1=Cc3c(c(C)nn3-c3ccccc3)C(=O)[C@]12C` the same measures were 565 µM and 10.
Consider `CC(=O)c1c(O)c(C)c(O)c2c1OC1=Cc3c(c(C)nn3-c3ccccc3)[C@@H](O)[C@@]12C`, for which the CC50 at 48 h in data set [1] came to 26.3 µM. The selectivity ratio in data set [2] worked out at 11.
As to `CC(=O)c1c(O)c(C)c(O)c2c1OC1=CC(=O)/C(=C(/C)NCC(=O)O)C(=O)[C@@]12C`, the selectivity ratio in data set [2] was 6.
For `CC(=O)c1c(O)c(C)c(O)c2c1OC1=CC(=O)/C(=C(/C)NCC(=O)O)C(=O)[C@]12C`, the CC50 at 48 h in data set [1] turned out to be 150 µM. The selectivity ratio in data set [2] stood at 14.
For the compound `CC(=O)c1c(O)c(C)c(O)c2c1OC1=CC(=O)/C(=C(/C)NCCC(=O)O)C(=O)[C@@]12C`, the CC50 at 48 h in data set [1] came to 147 µM. The selectivity ratio in data set [2] was determined as 20.3.
With `CC(=O)c1c(O)c(C)c(O)c2c1OC1=CC(=O)/C(=C(/C)NCCC(=O)O)C(=O)[C@]12C`, the CC50 at 48 h in data set [1] turned out to be 145 µM. Moreover, the selectivity ratio in data set [2] turned out to be 10.
For `CC(=O)C1=C(O)C=C2O[C@]34O[C@@]3(C(C)=O)C(=O)C(C)=C(O)[C@]4(O)[C@@]2(C)C1=O` the same measures were 234 µM and 22.
As for `CC(=O)c1c(O)c(C)c(O)c2c1OC1=CC(=O)/C(=C(/C)NCCCC(=O)O)C(=O)[C@@]12C`, the CC50 at 48 h in data set [1] stood at 130 µM. The selectivity ratio in data set [2] was found to be 3.7.
In the same order, the values of `CSCC[C@H](N/C(C)=C1\C(=O)C=C2Oc3c(C(C)=O)c(O)c(C)c(O)c3[C@@]2(C)C1=O)C(=O)O` are 21.1 µM and 5.
In the same order, the values of `CC(=O)c1c(O)c(C)c(O)c2c1OC1=CC(=O)/C(=C(/C)N[C@@H](CC(C)C)C(=O)O)C(=O)[C@@]12C` are 13.1 µM and 2.
For `CC(=O)c1c(O)c(C)c(O)c2c1OC1=CC(=O)/C(=C(/C)N[C@H](CC(=O)O)CC(C)C)C(=O)[C@]12C` the same measures were 32.8 µM and 5.
Regarding `CC(=O)c1c(O)c(C)c(O)c2c1OC1=CC(=O)/C(=C(/C)NCCCC(=O)O)C(=O)[C@]12C`, the CC50 at 48 h in data set [1] was determined as 83.9 µM. Moreover, in data set [2], the selectivity ratio came out at 3.
For `CC(=O)c1c(O)c(C)c(O)c2c1OC1=Cc3c(c(C)nn3-c3cccc(C(F)(F)F)c3)C(=O)[C@@]12C` the same measures were 1100 µM and 16.
For `CC(=O)c1c(O)c(C)c(O)c2c1OC1=Cc3c(c(C)nn3-c3ccccc3)[C@H](O)[C@]12C` the same measures were 47.8 µM and 4.
In the case of `COc1c(C)c(O)c(C(=O)/C=C/c2ccccc2)c2c1[C@]1(C)C(=Cc3c(c(C)nn3-c3ccccc3)[C@H]1O)O2`, the CC50 at 48 h in data set [1] came to 36.5 µM. For the same compound, the selectivity ratio in data set [2] was 1.1.
In the same order, the values of `COc1c(C)c(O)c(C(=O)/C=C/c2ccc(Cl)cc2)c2c1[C@]1(C)C(=Cc3c(c(C)nn3-c3ccccc3)[C@H]1O)O2` are 253 µM and 4.6.
In the case of `COc1ccccc1/C=C/C(=O)c1c(O)c(C)c(OC)c2c1OC1=Cc3c(c(C)nn3-c3ccccc3)[C@@H](O)[C@@]12C`, the CC50 at 48 h in data set [1] stood at 909 µM. Besides, the selectivity ratio in data set [2] stood at 11.
For `COc1ccc(/C=C/C(=O)c2c(O)c(C)c(OC)c3c2OC2=Cc4c(c(C)nn4-c4ccccc4)[C@@H](O)[C@@]23C)cc1OC` the same measures were 431 µM and 12.5.
`COc1cccc(/C=C/C(=O)c2c(O)c(C)c(OC)c3c2OC2=Cc4c(c(C)nn4-c4ccccc4)[C@@H](O)[C@@]23C)c1OC`: the CC50 at 48 h in data set [1] amounted to 862 µM. The selectivity ratio in data set [2] amounted to 17.
For `COc1ccc(/C=C/C(=O)c2c(O)c(C)c(OC)c3c2OC2=Cc4c(c(C)nn4-c4ccccc4)[C@@H](O)[C@@]23C)c(OC)c1OC` the same measures were 279 µM and 8.5.
On to `COc1cc(/C=C/C(=O)c2c(O)c(C)c(OC)c3c2OC2=Cc4c(c(C)nn4-c4ccccc4)[C@@H](O)[C@@]23C)cc(OC)c1OC`, for which the CC50 at 48 h in data set [1] amounted to 98.4 µM. Besides, in data set [2], the selectivity ratio worked out at 12.
On to `COc1ccc(OC)c(/C=C/C(=O)c2c(O)c(C)c(OC)c3c2OC2=Cc4c(c(C)nn4-c4ccccc4)[C@@H](O)[C@@]23C)c1`, for which the CC50 at 48 h in data set [1] is 517 µM. Also, the selectivity ratio in data set [2] was found to be 20.
In the same order, the values of `COc1ccc(/C=C/C(=O)c2c(O)c(C)c(OC)c3c2OC2=Cc4c(c(C)nn4-c4ccccc4)[C@@H](O)[C@@]23C)c(OC)c1` are 517 µM and 20.
In the case of `COc1c(C)c(O)c(C(=O)/C=C/c2ccc(SC)cc2)c2c1[C@]1(C)C(=Cc3c(c(C)nn3-c3ccccc3)[C@H]1O)O2`, the CC50 at 48 h in data set [1] amounted to 530 µM. Also, in data set [2], the selectivity ratio amounted to 10.
`COc1cccc(/C=C/C(=O)c2c(O)c(C)c(OC)c3c2OC2=Cc4c(c(C)nn4-c4ccccc4)C(=O)[C@@]23C)c1OC`: the CC50 at 48 h in data set [1] was found to be 34.6 µM. In data set [2], the selectivity ratio was found to be 4.
For the compound `COc1ccc(-c2cc(-c3c(O)c(C)c(OC)c4c3OC3=Cc5c(c(C)nn5-c5ccccc5)[C@@H](O)[C@@]34C)n[nH]2)cc1`, in data set [1], the CC50 at 48 h stood at 1020 µM. Also, the selectivity ratio in data set [2] came to 10.
For `COc1c(C)c(O)c(C(=O)/C=C/c2ccccc2)c2c1[C@@]1(C)C(=Cc3c(c(C)nn3-c3ccccc3)[C@@H]1O)O2` the same measures were 106 µM and 1.7.
Turning to `COc1c(C)c(O)c(C(=O)/C=C/c2ccc(Cl)cc2)c2c1[C@@]1(C)C(=Cc3c(c(C)nn3-c3ccccc3)[C@@H]1O)O2`, in data set [1], the CC50 at 48 h amounted to 116 µM. The selectivity ratio in data set [2] was 1.5.
In the same order, the values of `COc1ccccc1/C=C/C(=O)c1c(O)c(C)c(OC)c2c1OC1=Cc3c(c(C)nn3-c3ccccc3)[C@H](O)[C@]12C` are 909 µM and 14.
For `COc1cccc(/C=C/C(=O)c2c(O)c(C)c(OC)c3c2OC2=Cc4c(c(C)nn4-c4ccccc4)[C@H](O)[C@]23C)c1OC` the same measures were 862 µM and 11.3.
For `CC(=O)C1=C(O)C=C2Oc3c4c(c(C)c(O)c3[C@]2(C)C1=O)OCC4=O` the same measures were 132 µM and 2.
As for `CC(=O)C1=C(O)C=C2Oc3c4c(c(C)c(O)c3[C@@]2(C)C1=O)OCC4=O`, the CC50 at 48 h in data set [1] came out at 117 µM. Besides, the selectivity ratio in data set [2] worked out at 1.8.
In the same order, the values of `COc1ccccc1/C=C1\Oc2c(C)c(O)c3c(c2C1=O)OC1=CC(O)=C(C(C)=O)C(=O)[C@@]13C` are 32.6 µM and 6.8.
In the case of `CC(=O)C1=C(O)C=C2Oc3c4c(c(C)c(O)c3[C@@]2(C)C1=O)O/C(=C\c1ccc(Br)cc1)C4=O`, in data set [1], the CC50 at 48 h worked out at 39.4 µM. Further, in data set [2], the selectivity ratio turned out to be 8.3.
Regarding `CC(=O)C1=C(O)C=C2Oc3c4c(c(C)c(O)c3[C@@]2(C)C1=O)O/C(=C\c1ccncc1)C4=O`, in data set [1], the CC50 at 48 h came out at 46.4 µM. In addition, in data set [2], the selectivity ratio amounted to 6.1.
For `CC(=O)C1=C(O)C=C2Oc3c4c(c(C)c(O)c3[C@@]2(C)C1=O)O/C(=C\c1cccnc1)C4=O` the same measures were 53.4 µM and 7.7.
As for `CC(=O)C1=C(O)C=C2Oc3c(C(=O)CSc4nc5ccccc5s4)c(O)c(C)c(O)c3[C@@]2(C)C1=O`, the CC50 at 48 h in data set [1] amounted to 58.9 µM. Moreover, in data set [2], the selectivity ratio worked out at 2.
For `CC(=O)C1=C(O)C=C2Oc3c(C(=O)CSc4nc5ccccc5o4)c(O)c(C)c(O)c3[C@@]2(C)C1=O` the same measures were 2 µM and 1.
In the same order, the values of `CC(=O)C1=C(O)C=C2Oc3c(C(=O)CSCc4ccccc4)c(O)c(C)c(O)c3[C@@]2(C)C1=O` are 6.4 µM and 3.
In the same order, the values of `CC(=O)C1=C(O)C=C2Oc3c(C(=O)CSCc4ccc(C)cc4)c(O)c(C)c(O)c3[C@@]2(C)C1=O` are 2.1 µM and 1.
As to `CC(=O)C1=C(O)C=C2Oc3c(C(=O)CSCc4ncccc4C(=O)O)c(O)c(C)c(O)c3[C@@]2(C)C1=O`, in data set [1], the CC50 at 48 h came to 177 µM. Further, the selectivity ratio in data set [2] turned out to be 3.1.
In the same order, the values of `COc1c(C)c(O)c2c(c1C(=O)CSC1=NCCS1)OC1=CC(O)=C(C(C)=O)C(=O)[C@@]12C` are 105 µM and 7.1.
In the same order, the values of `COc1ccc2[nH]c(SCC(=O)c3c(OC)c(C)c(O)c4c3OC3=CC(O)=C(C(C)=O)C(=O)[C@@]34C)nc2c1` are 560 µM and 23.1.
As for `COc1c(C)c(O)c2c(c1C(=O)CSc1nc3ccccc3o1)OC1=CC(O)=C(C(C)=O)C(=O)[C@]12C`, the CC50 at 48 h in data set [1] was determined as 178 µM. The selectivity ratio in data set [2] amounted to 7.5.
For `COc1c(C)c(O)c2c(c1C(=O)CSCCC(=O)O)OC1=CC(O)=C(C(C)=O)C(=O)[C@@]12C` the same measures were 938 µM and 5.8.
Take `CC(=O)C1=C(O)C=C2Oc3c(C(C)=O)c(OC(F)(Cl)C(F)F)c(C)c(O)c3[C@@]2(C)C1=O` (some centres undefined): the CC50 at 48 h in data set [1] came out at 100 µM. Besides, the selectivity ratio in data set [2] turned out to be 14.
In the same order, the values of `CC(=O)C1=C(O)C=C2Oc3c(C(C)=O)c(OC(=O)c4ccccc4Br)c(C)c(OC(=O)c4ccccc4Br)c3[C@@]2(C)C1=O` are 31.1 µM and 4.
For `CC(=O)C1=C(O)C=C2O[C@@]34O[C@]3(C(C)=O)C(=O)C(C)=C(O)[C@@]4(O)[C@]2(C)C1=O` the same measures were 152 µM and 5.3.
For `CC(=O)[C@@]12O[C@@]13OC1=Cc4c(c(C)nn4-c4ccccc4)C(=O)[C@]1(C)[C@@]3(O)C(O)=C(C)C2=O` the same measures were 67 µM and 5.
